# Results reported in ChEMBL document CHEMBL1151856, “Novel, potent, and radio-iodinatable somatostatin receptor 1 (sst1) selective analogues” (J Med Chem, 2009).
# Activity calls are given as the source filed them. The rule behind the calls is not given here. Positions of bridges follow the written chain, without caps; N, C: chain ends. Non-standard residues stand in square brackets, D forms with d. Residues, ends and D or L forms follow the SMILES beside them. Phe(4-CH2NHiPr) = CC(C)NCc1ccc(C[C@H](N)C(=O)O)cc1
# Legend:
# [1] = molecular target: Somatostatin receptor type 4 (Homo sapiens, UniProt P31391); test: Displacement of [125I]LTT-SRIF-28 from human sst4 receptor by autoradiography
# [2] = molecular target: Somatostatin receptor type 3 (Homo sapiens, UniProt P32745); test: Displacement of [125I]LTT-SRIF-28 from human sst3 receptor by autoradiography
# Procedure, shortened: (§1)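 Competition autoradiography on 20-μm cryostat sections of membrane pellets from cells expressing each cloned receptor. Buffer was 170 mM Tris-HCl pH 8.2 with 1% BSA, bacitracin and 10 mM MgCl2. Cold washes, 1-week film exposure, image quantification against isotope standards, IC50 derived.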
# [3] = molecular target: Somatostatin receptor type 2 (Homo sapiens, UniProt P30874); test: Displacement of [125I]LTT-SRIF-28 from human sst2 receptor by autoradiography; procedure, shortened: as §1
# [4] = molecular target: T1, Somatostatin receptor type 1 (Homo sapiens, UniProt P30872); test: Displacement of [125I]LTT-SRIF-28 from human sst1 receptor by autoradiography; procedure, shortened: as §1
# [5] = molecular target: Somatostatin receptor type 5 (Homo sapiens, UniProt P35346); test: Displacement of [125I]LTT-SRIF-28 from human sst5 receptor by autoradiography; procedure, shortened: as §1
# [6] = molecular target: T1, Somatostatin receptor type 1; test: Agonist activity at human sst1 receptor expressed in Chinese hamster CCL39 cells by luciferase reporter gene assay relative to somatostatin-14; format: functional, cell-based
# T1 sequence (P30872 whole entry): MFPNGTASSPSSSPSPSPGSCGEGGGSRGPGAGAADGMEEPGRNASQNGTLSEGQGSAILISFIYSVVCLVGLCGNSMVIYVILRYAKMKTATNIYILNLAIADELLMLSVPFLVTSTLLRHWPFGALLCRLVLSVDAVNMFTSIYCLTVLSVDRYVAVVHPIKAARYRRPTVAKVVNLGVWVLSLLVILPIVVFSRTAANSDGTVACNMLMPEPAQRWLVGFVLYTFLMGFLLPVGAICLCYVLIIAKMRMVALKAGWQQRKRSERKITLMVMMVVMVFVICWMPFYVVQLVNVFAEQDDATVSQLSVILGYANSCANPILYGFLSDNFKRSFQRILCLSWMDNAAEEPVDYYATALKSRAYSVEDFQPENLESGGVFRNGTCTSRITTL
# Somatostatin receptor type 5, sequence (P35346 whole entry): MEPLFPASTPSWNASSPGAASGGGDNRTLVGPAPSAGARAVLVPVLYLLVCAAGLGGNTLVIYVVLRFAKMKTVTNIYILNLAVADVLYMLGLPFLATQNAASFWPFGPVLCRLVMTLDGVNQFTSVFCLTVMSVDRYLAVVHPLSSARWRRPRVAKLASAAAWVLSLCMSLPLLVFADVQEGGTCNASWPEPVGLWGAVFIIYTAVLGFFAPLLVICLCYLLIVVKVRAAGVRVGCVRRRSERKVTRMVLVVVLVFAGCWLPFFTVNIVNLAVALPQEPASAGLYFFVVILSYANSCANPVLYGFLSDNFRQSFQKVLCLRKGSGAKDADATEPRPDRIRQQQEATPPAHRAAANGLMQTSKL
# Somatostatin receptor type 2, sequence (P30874 whole entry): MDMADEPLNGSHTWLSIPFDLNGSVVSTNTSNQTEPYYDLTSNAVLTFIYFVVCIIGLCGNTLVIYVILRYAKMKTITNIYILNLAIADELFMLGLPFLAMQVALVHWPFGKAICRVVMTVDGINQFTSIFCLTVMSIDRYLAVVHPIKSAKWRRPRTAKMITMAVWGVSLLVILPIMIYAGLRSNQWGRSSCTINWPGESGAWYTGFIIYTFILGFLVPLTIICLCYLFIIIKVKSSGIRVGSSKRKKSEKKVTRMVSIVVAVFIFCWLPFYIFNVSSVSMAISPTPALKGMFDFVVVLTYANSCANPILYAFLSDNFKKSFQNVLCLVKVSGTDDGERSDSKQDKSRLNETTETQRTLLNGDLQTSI
# Somatostatin receptor type 4, sequence (P31391 whole entry): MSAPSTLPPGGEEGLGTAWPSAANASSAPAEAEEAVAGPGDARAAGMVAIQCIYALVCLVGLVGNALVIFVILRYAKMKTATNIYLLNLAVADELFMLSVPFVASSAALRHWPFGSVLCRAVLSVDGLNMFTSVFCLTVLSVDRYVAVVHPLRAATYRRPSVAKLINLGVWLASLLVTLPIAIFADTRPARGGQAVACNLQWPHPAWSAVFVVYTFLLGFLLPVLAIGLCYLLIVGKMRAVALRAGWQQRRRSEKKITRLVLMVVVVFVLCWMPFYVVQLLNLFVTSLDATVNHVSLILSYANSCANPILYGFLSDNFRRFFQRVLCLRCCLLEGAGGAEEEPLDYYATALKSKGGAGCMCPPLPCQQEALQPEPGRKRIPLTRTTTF
# Somatostatin receptor type 3, sequence (P32745 whole entry): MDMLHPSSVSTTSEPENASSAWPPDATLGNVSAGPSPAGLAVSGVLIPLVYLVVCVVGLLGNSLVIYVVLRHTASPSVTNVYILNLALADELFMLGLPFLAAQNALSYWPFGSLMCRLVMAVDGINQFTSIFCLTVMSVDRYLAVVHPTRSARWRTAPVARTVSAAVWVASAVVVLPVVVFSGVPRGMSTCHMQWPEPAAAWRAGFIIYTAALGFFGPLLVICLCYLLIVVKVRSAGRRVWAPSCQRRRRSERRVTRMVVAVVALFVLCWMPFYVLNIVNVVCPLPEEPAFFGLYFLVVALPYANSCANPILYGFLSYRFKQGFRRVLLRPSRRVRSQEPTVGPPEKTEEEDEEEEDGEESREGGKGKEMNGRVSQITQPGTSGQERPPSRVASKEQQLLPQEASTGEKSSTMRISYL
IC50 [1],IC50 [2],IC50 [3],IC50 [4],IC50 [5],Activity [6],EC50 [6],Compound
–,–,–,–,–,Active,–,"CC(C)NCc1ccc(C[C@@H]2NC(=O)[C@@H](N(C)C(=O)c3ccc4ccccc4c3)NC(=O)[C@H](Cc3ccccc3)NC(=O)[C@H](N)CSSC[C@@H](C(=O)N[C@@H](Cc3ccc4ccccc4c3)C(N)=O)NC(=O)[C@H](Cc3ccccc3)NC2=O)cc1 (single isomer, unassigned)"
–,> 1 µM,> 1 µM,0.108 µM,> 1 µM,–,–,CC(C)NCc1ccc(C[C@@H]2NC(=O)[C@@H](Cc3c[nH]c4ccccc34)NC(=O)[C@H](Cc3ccccc3)NC(=O)[C@@H](N)CSSC[C@@H](C(=O)N[C@H](C(N)=O)[C@@H](C)O)NC(=O)[C@H](Cc3ccccc3)NC2=O)cc1 (H-CF[dW][Phe(4-CH2NHiPr)]FCT-NH2; disulfide 1-6)
–,0.253 µM,> 1 µM,0.037 µM,> 1 µM,–,–,CC(C)NCc1ccc(C[C@@H]2NC(=O)[C@H](N(C)C(=O)c3ccc4ccccc4c3)NC(=O)[C@H](Cc3ccccc3)NC(=O)[C@@H](N)CSSC[C@@H](C(=O)N[C@H](C(N)=O)[C@@H](C)O)NC(=O)[C@H](Cc3ccccc3)NC2=O)cc1
> 1 µM,> 1 µM,> 1 µM,–,> 1 µM,–,–,CC(C)NCc1ccc(C[C@@H]2NC(=O)[C@H](N(C)C(=O)c3ccc4ccccc4c3)NC(=O)[C@H](Cc3ccccc3)NC(=O)[C@@H](NC(=O)[C@H](N)Cc3ccc(O)cc3)CSSC[C@@H](C(=O)N[C@H](C(N)=O)[C@@H](C)O)NC(=O)[C@H](Cc3ccccc3)NC2=O)cc1
–,0.072 µM,> 1 µM,0.014 µM,> 1 µM,–,–,CC(C)NCc1ccc(C[C@@H]2NC(=O)[C@@H](Cc3c[nH]c4ccccc34)NC(=O)[C@H](Cc3ccccc3)NC(=O)[C@@H](NC(=O)[C@H](N)Cc3ccccc3)CSSC[C@@H](C(=O)N[C@H](C(N)=O)[C@@H](C)O)NC(=O)[C@H](Cc3ccccc3)NC2=O)cc1 (H-[dF]CF[dW][Phe(4-CH2NHiPr)]FCT-NH2; disulfide 2-7)
0.27 µM,0.41 µM,> 1 µM,0.0082 µM,> 1 µM,Active,–,CC(C)NCc1ccc(C[C@@H]2NC(=O)[C@@H](N(C)C(=O)c3ccc4ccccc4c3)NC(=O)[C@H](Cc3ccccc3)NC(=O)[C@H](NC(=O)[C@@H](N)Cc3ccc(O)cc3)CSSC[C@@H](C(=O)N[C@@H](Cc3ccc4ccccc4c3)C(N)=O)NC(=O)[C@H](Cc3ccccc3)NC2=O)cc1
> 1 µM,> 1 µM,> 1 µM,0.53 µM,> 1 µM,–,–,CC(C)NCc1ccc(C[C@@H]2NC(=O)[C@H](N(C)C(=O)c3ccc4ccccc4c3)NC(=O)[C@H](Cc3ccccc3)NC(=O)[C@@H](N)CSSC[C@@H](C(N)=O)NC(=O)[C@H](Cc3ccc(O)cc3)NC2=O)cc1
0.027 µM,0.158 µM,> 1 µM,–,> 1 µM,–,–,CC(C)NCc1ccc(C[C@@H]2NC(=O)[C@@H](N(C)C(=O)c3ccc4ccccc4c3)NC(=O)[C@H](Cc3ccccc3)NC(=O)[C@@H](NC(=O)[C@H](N)Cc3ccc(O)cc3)CSSC[C@@H](C(=O)N[C@H](C(N)=O)[C@@H](C)O)NC(=O)[C@H](Cc3ccccc3)NC2=O)cc1
–,0.252 µM,> 1 µM,0.0047 µM,> 1 µM,Active,–,CC(C)NCc1ccc(C[C@@H]2NC(=O)[C@@H](N(C)C(=O)c3ccc4ccccc4c3)NC(=O)[C@H](Cc3ccccc3)NC(=O)[C@@H](N)CSSC[C@@H](C(N)=O)NC(=O)[C@H](Cc3ccc(O)cc3)NC2=O)cc1
0.095 µM,0.681 µM,> 1 µM,0.001 µM,> 1 µM,Active,0.0039 µM,CC(C)NCc1ccc(C[C@@H]2NC(=O)[C@@H](N(C)C(=O)c3ccc4ccccc4c3)NC(=O)[C@H](Cc3ccccc3)NC(=O)[C@@H](N)CSSC[C@@H](C(=O)N[C@H](C(N)=O)[C@@H](C)O)NC(=O)[C@H](Cc3ccccc3)NC2=O)cc1

# More lines, now with the values behind:
Compound,IC50 [1],IC50 [2],IC50 [3],IC50 [4],IC50 [5],Activity [6],EC50 [6]
CC(C)NCc1ccc(C[C@@H]2NC(=O)[C@H](N(C)C(=O)c3ccc4ccccc4c3)NC(=O)[C@H](Cc3ccccc3)NC(=O)[C@H](NC(=O)[C@@H](N)Cc3ccc(O)cc3)CSSC[C@@H](C(=O)N[C@@H](Cc3ccc4ccccc4c3)C(N)=O)NC(=O)[C@H](Cc3ccccc3)NC2=O)cc1,> 1 µM,0.463 µM,> 1 µM,0.189 µM,> 1 µM,–,–
CC(C)NCc1ccc(C[C@@H]2NC(=O)[C@@H](N(C)C(=O)c3ccc4ccccc4c3)NC(=O)[C@H](Cc3ccccc3)NC(=O)[C@H](Cc3ccccc3)NC(=O)[C@H](CCCCN)NC(=O)[C@@H](N)CSSC[C@@H](C(=O)O)NC(=O)[C@H](CO)NC(=O)[C@H]([C@@H](C)O)NC(=O)[C@H](Cc3ccc(O)cc3)NC(=O)[C@H]([C@@H](C)O)NC2=O)cc1,0.562 µM,> 1 µM,> 1 µM,0.0033 µM,> 1 µM,–,–
CC(C)NCc1ccc(C[C@@H]2NC(=O)[C@@H](Cc3c[nH]c4ccccc34)NC(=O)[C@H](Cc3ccccc3)NC(=O)[C@H](Cc3ccccc3)NC(=O)[C@H](CCCCN)NC(=O)[C@@H](N)CSSC[C@@H](C(=O)O)NC(=O)[C@H](CO)NC(=O)[C@H]([C@@H](C)O)NC(=O)[C@H](Cc3ccccc3)NC(=O)[C@H]([C@@H](C)O)NC2=O)cc1 (H-CKFF[dW][Phe(4-CH2NHiPr)]TFTSC-OH; disulfide 1-11),> 1 µM,0.15 µM,> 1 µM,0.031 µM,> 1 µM,–,–
CC(C)NCc1ccc(C[C@@H]2NC(=O)[C@@H](Cc3c[nH]c4ccccc34)NC(=O)[C@H](Cc3ccccc3)NC(=O)[C@H](Cc3ccccc3)NC(=O)[C@H](CCCCN)NC(=O)[C@@H](N)CSSC[C@@H](C(=O)O)NC(=O)[C@H](Cc3ccccc3)NC(=O)[C@H]([C@@H](C)O)NC2=O)cc1 (H-CKFF[dW][Phe(4-CH2NHiPr)]TFC-OH; disulfide 1-9),0.932 µM,0.789 µM,> 1 µM,0.189 µM,> 1 µM,–,–
CC(C)NCc1ccc(C[C@@H]2NC(=O)[C@@H](Cc3c[nH]c4ccccc34)NC(=O)[C@H](Cc3ccccc3)NC(=O)[C@H](Cc3ccccc3)NC(=O)[C@H](CCCCN)NC(=O)[C@@H](N)CSSC[C@@H](C(=O)O)NC(=O)[C@H](CO)NC(=O)[C@H]([C@@H](C)O)NC(=O)[C@H](Cc3ccc(O)c([125I])c3)NC(=O)[C@H]([C@@H](C)O)NC2=O)cc1,–,–,–,0.0036 µM,–,–,–
C[C@@H](O)[C@H](NC(=O)[C@@H]1CSSC[C@H](NC(=O)[C@H](N)Cc2ccccc2)C(=O)N[C@@H](Cc2ccccc2)C(=O)N[C@H](Cc2c[nH]c3ccccc23)C(=O)N[C@@H](CCCCN)C(=O)N[C@@H]([C@@H](C)O)C(=O)N1)C(N)=O,–,–,–,> 1 µM,–,–,–
CC(C)NCc1ccc(C[C@@H]2NC(=O)[C@@H](Cc3c[nH]c4ccccc34)NC(=O)[C@H](Cc3ccccc3)NC(=O)[C@H](Cc3ccccc3)NC(=O)[C@H](CCCCN)NC(=O)[C@@H](NC(=O)[C@@H](N)Cc3ccc(O)cc3)CSSC[C@@H](C(=O)O)NC(=O)[C@H](CO)NC(=O)[C@H]([C@@H](C)O)NC(=O)[C@H](Cc3ccccc3)NC(=O)[C@H]([C@@H](C)O)NC2=O)cc1 (H-YCKFF[dW][Phe(4-CH2NHiPr)]TFTSC-OH; disulfide 2-12),> 1 µM,> 1 µM,> 1 µM,–,–,Active,–
CC(C)NCc1ccc(C[C@@H]2NC(=O)[C@@H](Cc3c[nH]c4ccccc34)NC(=O)[C@H](Cc3ccccc3)NC(=O)[C@H](Cc3ccccc3)NC(=O)[C@@H](N)CSSC[C@@H](C(=O)O)NC(=O)[C@H](Cc3ccccc3)NC(=O)[C@H]([C@@H](C)O)NC2=O)cc1 (H-CFF[dW][Phe(4-CH2NHiPr)]TFC-OH; disulfide 1-8),> 1 µM,> 1 µM,> 1 µM,> 1 µM,> 1 µM,–,–
CC(C)NCc1ccc(C[C@@H]2NC(=O)[C@@H](Cc3c[nH]c4ccccc34)NC(=O)[C@H](Cc3ccccc3)NC(=O)[C@@H](NC(=O)[C@@H](N)Cc3ccc(O)cc3)CSSC[C@@H](C(=O)N[C@H](C(N)=O)[C@@H](C)O)NC(=O)[C@H](Cc3ccccc3)NC(=O)[C@H]([C@@H](C)O)NC2=O)cc1 (H-YCF[dW][Phe(4-CH2NHiPr)]TFCT-NH2; disulfide 2-8),> 1 µM,0.06 µM,> 1 µM,0.15 µM,> 1 µM,–,–
